High-throughput results as filed in PubChem BioAssay.
DDE Tn7 FP inh – DD(E)-Tn7 binding inhibition, primary FP screen | FP displacement of FITC-Tn7 peptide from fibrin DD(E); 0% = median of compound wells per plate | AID 720508 | inhibition, % at 8.3 µM | P02675 | 370,000 tested, 0.13% active;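 active = inhibition above the mean of compounds falling within the control limits plus 3 SD of them, cut at about 14% in these data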
Target sequence (P02675 whole entry, looked up): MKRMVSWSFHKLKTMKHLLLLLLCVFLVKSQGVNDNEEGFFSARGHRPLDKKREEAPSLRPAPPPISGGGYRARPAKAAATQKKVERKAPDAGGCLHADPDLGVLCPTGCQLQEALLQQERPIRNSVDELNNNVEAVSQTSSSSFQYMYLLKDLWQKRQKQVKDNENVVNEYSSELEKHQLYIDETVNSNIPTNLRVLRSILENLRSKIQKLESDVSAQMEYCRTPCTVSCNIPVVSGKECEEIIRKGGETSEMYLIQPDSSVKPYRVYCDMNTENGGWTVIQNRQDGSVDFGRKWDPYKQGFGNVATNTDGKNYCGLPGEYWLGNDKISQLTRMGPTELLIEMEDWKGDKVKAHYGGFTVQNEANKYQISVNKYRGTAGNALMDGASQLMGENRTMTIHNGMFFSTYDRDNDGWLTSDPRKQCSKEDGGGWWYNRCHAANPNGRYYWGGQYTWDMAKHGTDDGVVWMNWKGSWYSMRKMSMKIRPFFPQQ
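Also added: labelled Tn7 tracer, 0.1 µM; Assay system: human fibrin DD(E) protein; Amount: 2 µM fibrin DD(E); Schedule: 10 min compound pre-incubation, 3 h probe incubation at room temperature; Repeats: one replicate per compound; Read-out basis: percent inhibition; Measured by: fluorescence polarization of the labelled Tn7 tracer.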
CRFBP-R2 agonist – CRF-BP/CRF-R2 complex agonism; HEK293 CRF-R2/CRF-BP, calcium dye fluorescence (FLIPR); percent of saturating CRF peptide response; activation, % at 13.2 µM; 350,000 tested, 0.46% active; AID 588473;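 active = activation of at least 50%, plus an integration ratio under a set limit after plate pattern correction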
CRFBP-R2 block – blocks CRF-induced signaling of the CRF-BP/CRF-R2 complex; HEK293 CRF-R2/CRF-BP, CRF-induced calcium fluorescence; inhibition, % at 11.8 µM; 350,000 tested, 0.59% active; AID 588475;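 active = inhibition of the ligand-induced calcium signal above about 50% at the single tested concentration, limit read from the data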
DDE Tn6 FP inh – inhibitors of Tn6 peptide binding to human fibrin DD(E); 370,000 tested, 0.21% active; inhibition, % at 8.3 µM; Fibrin DD(E) TRITC-Tn6 fluorescence polarization displacement; P02675; AID 720509;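 active = inhibition above a per-campaign cutoff: mean of compounds within control limits plus 3 SD, cut at about 15% in these data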
Each line names hits and unclear results; the compound was inactive in the other large screens. An excerpt weighted towards active compounds, which were near 1.3% of everything screened.

CC(C)Oc1ccc(C(CC(=O)NCCCN(C)C)c2ccc(F)cc2)cc1 (stereo not given)	none
C#CCN1C(=O)[C@]2(NCCc3c2[nH]c2ccc(OC)cc32)c2cc(F)ccc21	none (no result: CRFBP-R2 agonist, CRFBP-R2 block)
CCC(=O)OC1(C)C(=O)C=C2C=C(CCCC(=O)OC)OC=C2C1=O (stereo not given)	none
COc1ccc(NC(=S)NCc2cccnc2)cc1	CRFBP-R2 block 92
O=C1/C(=C\c2ccncc2)CCc2ccccc21	none
COC(=O)C1=CN(Cc2ccc(OC)cc2)C=C(C(=O)OC)C1c1cccs1	CRFBP-R2 block 111
O=C1NN(c2ccccc2)C(=O)/C1=C/c1coc2ccccc2c1=O	none
Cc1ccc(N2CC(C(=O)NC3CCC(C)CC3)CC2=O)cc1 (stereo not given)	CRFBP-R2 block 67
O=[N+]([O-])c1cc(/C=N/N/C(=N/c2ccccn2)c2ccccn2)ccc1O	CRFBP-R2 agonist 66, CRFBP-R2 block 64
Cc1ccc(N(C(=O)Cn2nnc(-c3ccccc3)n2)C(C(=O)NC2CCCCC2)c2ccccn2)cc1C (stereo not given)	CRFBP-R2 block 56
O=C(Nc1nnc(S(=O)(=O)N2CCCCC2)s1)c1ccc(Cl)cc1	CRFBP-R2 block 71
COCCN(C[C@@H]1[C@H](c2ccccc2)[C@H](CO)N1c1nc(C)c(C)s1)S(=O)(=O)c1ccccc1[N+](=O)[O-]	none (no result: CRFBP-R2 agonist, CRFBP-R2 block)
COc1ccc(C(=O)CSc2nnn(-c3cccc(NC(C)=O)c3)n2)cc1	CRFBP-R2 agonist 69
C/C(C=NNC(=O)c1cc(-c2ccc(Cl)cc2)n[nH]1)=C\c1ccccc1	none (no result: CRFBP-R2 agonist, CRFBP-R2 block)
COc1ccc2c(c1)c(CC(=O)Nc1cc(C)ccc1C)c(C)n2C(=O)c1ccc(Cl)cc1	CRFBP-R2 agonist 89
CC(C)Cc1csc(NC(=O)c2ccc(F)cc2)c1C(=O)O	CRFBP-R2 block 69
Cc1ccccc1NC(=O)c1ccc(-c2ccc(Cl)cc2Cl)o1	CRFBP-R2 block 66
NS(=O)(=O)c1ccc(NC(=O)Cc2cccs2)cc1	none
CC(=O)Nc1ccc(S(=O)(=O)Nc2cccc3[nH]ncc23)cc1	none
CCCCn1c(NC(=O)c2ccc(Br)o2)c(S(=O)(=O)c2ccccc2)c2nc3ccccc3nc21	CRFBP-R2 block 78
COC(=O)/C(C#N)=C/c1c[nH]c2ccccc12	none
O=C(N/N=C/c1c(O)n(-c2ccc(Cl)cn2)c(=O)c2ccccc12)c1ccncc1	CRFBP-R2 agonist 55
Nc1cc(OC(=O)c2ccco2)nn1S(=O)(=O)c1ccc(F)cc1	CRFBP-R2 block 58
COc1cc(/C=C(\C#N)C(=O)NCCc2ccccc2)cc(OC)c1O	CRFBP-R2 agonist 67
COc1cc(/C=N/N(C)c2ccccc2)cc(Cl)c1O	CRFBP-R2 block 53
C[C@@H]1COc2cccc(F)c2S(=O)(=O)N1C	none (no result: CRFBP-R2 agonist, CRFBP-R2 block)
O=C(Cn1c(-c2cncs2)nc2ccccc21)NCc1cccs1	none (no result: CRFBP-R2 agonist, CRFBP-R2 block)
Cc1ccc2cccc(Oc3ncnc4scc(-c5ccccc5)c34)c2n1	CRFBP-R2 block 66
Cn1c(=O)cc(OCCCC(=O)Nc2cc(-c3ccncc3)ccn2)c2ccccc21	none (no result: CRFBP-R2 agonist, CRFBP-R2 block)
COc1ccc(-n2ncc(S(=O)(=O)c3ccccc3)c2-c2ccc(Cl)cc2)cc1	none
Cc1cc(S(=O)(=O)NC2CCCCC2)ccc1OCC(=O)NCC1CCCO1 (stereo not given)	CRFBP-R2 block 57
COC(=O)[C@]12C[C@H](CC(=O)N3CCC(c4ccccc4)CC3)C(=O)N(Cc3ccco3)C1=C[C@H](C(C)C)O[C@@H]2C1CC1	none (no result: CRFBP-R2 agonist, CRFBP-R2 block)
C[C@@H]1OC(c2ccccc2)N(C)[C@H]2C[C@H]3c4[nH]c5cccc(-c6ccccc6)c5c4CCN3C[C@@H]12 (stereo not given in full)	none (no result: CRFBP-R2 agonist, CRFBP-R2 block)
CCN(Cc1ccccc1)C(c1cccc(C#N)c1)c1nnnn1C(C)(C)C (stereo not given)	CRFBP-R2 block 89
NC(=O)c1ccc(NCC2COc3ccccc3O2)c([N+](=O)[O-])c1 (stereo not given)	CRFBP-R2 block 92
NC(N)=N/N=C/c1cccc([N+](=O)[O-])c1O	none
CSC1=NSC2=NC(=O)/C(=C/c3coc4ccc(O)cc4c3=O)C(=N)N12	CRFBP-R2 agonist 79
Cc1ccc2nsnc2c1NC(=S)NC(=O)c1ccco1	none
Cc1cccc(C)c1NC(=O)c1ccc(-c2ccc(Cl)cc2Cl)o1	none
COc1ccc(/C=C2/SC(=O)N(NS(=O)(=O)c3ccccc3)C2=S)cc1OC	CRFBP-R2 block 52
COc1ccc(Cl)cc1NC(=O)C(C)NC(c1ccccc1)c1ccccc1 (stereo not given)	CRFBP-R2 block 53
O=C1CC(Nc2ccc(N3CCOCC3)cc2)C(=O)N1c1ccccc1 (stereo not given)	none (no result: DDE Tn7 FP inh, DDE Tn6 FP inh)
CC(C)C[C@H]1COc2cccc(F)c2S(=O)(=O)N1Cc1cn(CCC2OCCCO2)nn1	none (no result: CRFBP-R2 agonist, CRFBP-R2 block)
CN1Cc2nnn(Cc3ccccc3)c2-c2cc(N3CCCCC3)ccc2S1(=O)=O	none (no result: CRFBP-R2 agonist, CRFBP-R2 block)
CC1(c2ccc(Cl)cc2)NC(=O)N(CC(=O)N2CCc3ccccc32)C1=O (stereo not given)	CRFBP-R2 agonist 82
O=C(CN1C(=O)C2(OCCCO2)c2ccccc21)NCc1ccc(F)cc1	none (no result: CRFBP-R2 agonist, CRFBP-R2 block)
CCCOc1ccc(C(=O)NNC(=S)NC(=O)c2ccco2)cc1	CRFBP-R2 agonist 137
Cc1ccc2c(c1)N(S(=O)(=O)c1ccc(F)cc1)C(C(C)(C)C)CO2 (stereo not given)	none
Cc1[nH]c(C)c(S(=O)(=O)NCCc2ccccc2)c1C(=O)N1CCCCC1	CRFBP-R2 block 70
CCC[C@H]1[C@@H](OC(=O)NCc2cccs2)CC[C@@]23CCCN2C(=O)CCC[C@@H]13	none (no result: CRFBP-R2 agonist, CRFBP-R2 block)
O=C(CCc1ccccc1)N[C@H]1[C@H](OCc2ccccc2)CCC[C@@]12C(=O)N(Cc1ccccc1)c1ccccc12	none (no result: CRFBP-R2 agonist, CRFBP-R2 block)
O=C(NC(=S)Nc1c(Cl)ccc2nsnc12)c1ccccc1F	CRFBP-R2 block 58
Cc1ccc(CNC(=O)CCC(=O)c2cccs2)cc1	CRFBP-R2 block 59
COC(=O)C1CN(Cc2cn(Cc3ccc(Cl)cc3)nn2)CCS(=O)(=O)N1Cc1ccc(Cl)cc1 (stereo not given)	none (no result: CRFBP-R2 agonist, CRFBP-R2 block)
C=CCOc1nc2c(c(=O)n(Cc3ccc(Cl)c(Cl)c3)c(=O)n2C)n1C	CRFBP-R2 block 51
CC(C)NC(=O)NC1CCN(CC(=O)Nc2ccc3c(c2)OCCO3)CC1	none (no result: CRFBP-R2 agonist, CRFBP-R2 block)
COc1cc(/C=C2/C(=N)N3C(SC)=NSC3=NC2=O)ccc1OC(=O)c1ccco1	none
CC(=O)c1cc(-c2ccc([N+](=O)[O-])cc2)c(=O)n2c1CCC2	none (no result: CRFBP-R2 agonist, CRFBP-R2 block)
COc1ccc(CNC(=O)CN(C)S(=O)(=O)c2ccc(Br)s2)cc1	none
COc1cc(/C=C(\C#N)c2nc3ccccc3n2C)cc(OC)c1O	CRFBP-R2 agonist 52
Cn1c(=O)c(N)c2c3c(c(Br)ccc31)C(=O)c1ccccc1-2	CRFBP-R2 agonist 89, DDE Tn6 FP inh 16
Cc1ccc(NS(=O)(=O)c2ccc(C(=O)N3CCCC(C(F)(F)F)C3)cc2)cc1 (stereo not given)	CRFBP-R2 agonist 71
O=C(Nc1ccc(F)cc1)N[C@@H]1C[C@@H]2O[C@H](CO)CC[C@@H]2O[C@@H]1CCc1ccc(C2=CCCC2)cc1	none (no result: CRFBP-R2 agonist, CRFBP-R2 block)
COc1ccc(CNCC#Cc2ccc(C(F)(F)F)cc2)c(OC)c1	none (no result: CRFBP-R2 agonist, CRFBP-R2 block)
CCCCNC(=O)c1onc(CSc2nc3ccccc3[nH]2)c1C(=O)NCCCC	none
